Measured values from paper PMC9289880 (Journal of Medicinal Chemistry, 2022).
Where two headings read alike, the source gives them in different places. *1 amine or outer side, *2 acyl side, *3 side chain or, on linkers, in order; H or OH if unused. Where a SMILES comes first, the peptide text is derived from it. Bridges are numbered along the chain shown (N, C = ends). [ ]: non-standard residue; d: D form. Pro(trans-3-OAllyl) = C=CCO[C@H]1CCN[C@@H]1C(=O)O; Pro(3R-Ph) = O=C(O)[C@H]1NCC[C@@H]1c1ccccc1; Bip = N[C@@H](Cc1ccc(-c2ccccc2)cc1)C(=O)O; Ala(cPent) = N[C@@H](CC1CCCC1)C(=O)O; d(αMeS) = C[C@@](N)(CO)C(=O)O; Ahp(2) = CCCCC[C@H](N)C(=O)O; CH2 = C([*:1])[*:2]

Tests used:
[1] = molecular target: KRAS^G12D (Homo sapiens, UniProt P01116, G12D); test: SOS-catalyzed guanine nucleotide exchange; assay type: biochemical
Chain of KRAS^G12D (P01116 1-188 isoform P01116-2 G12D): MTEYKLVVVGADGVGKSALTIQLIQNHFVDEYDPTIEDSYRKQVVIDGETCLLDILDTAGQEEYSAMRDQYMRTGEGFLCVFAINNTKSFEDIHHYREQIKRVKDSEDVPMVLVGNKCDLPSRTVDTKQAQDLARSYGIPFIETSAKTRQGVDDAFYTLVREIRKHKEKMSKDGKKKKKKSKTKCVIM

[2] = Cell homogenate stability assay; assay type: in vitro ADME; conditions: human, HeLa cell homogenate
Procedure, shortened: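 HeLa cells suspended at 1 × 10^6 cells/mL, probe-sonicated on ice until homogeneous, then frozen at −20 °C until use. Peptides incubated with the homogenate (1 × 10^6 cells/mL equivalent). Loss of parent peptide over increasing time quantified by LC-MS/MS.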

[3] = tested on: pERK, AsPC-1 cells; test: AlphaScreen pERK assay in AsPC-1 cells; assay type: cell-based; conditions: for IC50: pERK
Procedure, shortened: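 AsPC-1 cells grown in RPMI 1640 (GlutaMAX, HEPES) with 10% FBS and penicillin/streptomycin. Seeded at 15 000 cells/well and held overnight at 37 °C, 5% CO2, then switched to serum-free medium. Compound dose-response series added acoustically, then incubated 2 and 18 h. Cells washed with DPBS and lysed with protease inhibitors. pERK (615 nm) and total ERK (535 nm) read by AlphaScreen SureFire multiplex. pERK/total ERK ratio fitted to 4-parameter logistic.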

[4] = tested on: HeLa cells; test: NanoClick cell permeability assay; assay type: in vitro ADME, Human
[5] = read-out: AlphaScreen (AsPC-1) 2 h IC50, AsPC-1, 2 h
[6] = read-out: AlphaScreen (AsPC-1) 18 h IC50, AsPC-1, 18 h

| Compound | IC50 [1] [nM] | IC50 [3, 5] [µM] | IC50 [3, 6] [µM] | other results |
| --- | --- | --- | --- | --- |
| CC[C@H](C)[C@@H]1NC(=O)[C@H](Cc2ccc(-c3ccccc3)cc2)NC(=O)[C@H](CC(C)C)NC(=O)[C@@H]2[C@@H](c3ccccc3)CCN2C(=O)[C@H](NC(=O)[C@H](CCCNC(=N)N)NC(=O)[C@H](CCCNC(=N)N)NC(=O)[C@H](CCCCN=[N+]=[N-])NC(C)=O)CSCSC[C@@H](C(=O)N[C@@H](CCCNC(=N)N)C(=O)N[C@@H](CCCNC(=N)N)C(N)=O)NC(=O)[C@H](C(C)C)NC(=O)[C@@H]2CCCN2C(=O)[C@H](CC(=O)O)NC(=O)[C@H](Cc2ccc(O)cc2)NC(=O)[C@H](CO)NC1=O [peptide 6, Ac-Lys(N3)-RR-cyclo(c(methylene)-Prot3Ph-L-Bip-ISYDPVC)-RR-NH2] | < 1 | 2.7 | 19 | SOS GNE potency / binding, in words [1]: subnanomolar; half-life at 1 µM [2]: > 372 min; fold improved cellular activity at 2 h versus 18 h ([3]; AsPC-1 pERK): 6 fold; NanoClick permeability at 4 h, in words [4]: limited permeability; NanoClick permeability at 18 h, in words [4]: much-increased permeability; EC50 ([4]; read-out: NanoClick (HeLa) 4 h EC50, 4 h): 7.32 µM; EC50 ([4]; read-out: NanoClick (HeLa) 18 h EC50, 18 h): 0.199 µM |
| CC[C@@H](C)[C@H]1NC(=O)[C@H](Cc2ccc(-c3ccccc3)cc2)NC(=O)[C@H](CC(C)C)NC(=O)[C@@H]2[C@@H](c3ccccc3)CCN2C(=O)[C@H](NC(=O)[C@@H](CCCNC(=N)N)NC(=O)[C@@H](CCCNC(=N)N)NC(C)=O)CSCSC[C@@H](C(=O)N[C@H](CCCNC(=N)N)C(=O)N[C@H](CCCNC(=N)N)C(N)=O)NC(=O)[C@H](C(C)C)NC(=O)[C@@H]2CCCN2C(=O)[C@H](CC(=O)O)NC(=O)[C@H](Cc2ccc(O)cc2)NC(=O)[C@@](C)(CO)NC1=O [peptide 8, Ac-rr-cyclo(c(methylene)-Prot3Ph-L-Bip-i-aMeS-YDPVC)-rr-NH2] (Ac-[dR][dR][dC][Pro(3R-Ph)]L[Bip][dI][d(αMeS)]YDPVC[dR][dR]-NH2; linker 3-13 via CH2) | – | – | – | SOS GNE potency / binding, in words [1]: no response; cellular (pERK) activity, in words ([3]; AsPC-1): no cellular activity |
| CC(=O)N[C@@H](CCCNC(=N)N)C(=O)N[C@@H](CCCNC(=N)N)C(=O)N[C@H]1CSSC[C@@H](C(=O)N[C@@H](CCCNC(=N)N)C(=O)N[C@@H](CCCNC(=N)N)C(N)=O)NC(=O)[C@H](C(C)C)NC(=O)[C@@H]2CCCN2C(=O)[C@H](CC(=O)O)NC(=O)[C@H](Cc2ccc(O)cc2)NC(=O)[C@H](CO)NC(=O)[C@H](CC2CCCC2)NC(=O)[C@H](Cc2ccc(-c3ccccc3)cc2)NC(=O)[C@H](CC(C)C)NC(=O)[C@@H]2CCCN2C1=O [1-11, Ac-RR-cyclo(CPL-Bip-cPeA-SYDPVC)-RR-NH2] (Ac-RRCPL[Bip][Ala(cPent)]SYDPVCRR-NH2; disulfide 3-13) | > 11100 | – | – | – |
| C=CCO[C@H]1CCN2C(=O)[C@H](NC(=O)[C@H](CCCNC(=N)N)NC(=O)[C@H](CCCNC(=N)N)NC(C)=O)CSCSC[C@@H](C(=O)N[C@@H](CCCNC(=N)N)C(=O)N[C@@H](CCCNC(=N)N)C(N)=O)NC(=O)[C@H](CCCCC)NC(=O)[C@@H]3CCCN3C(=O)[C@H](CC(=O)O)NC(=O)[C@H](Cc3ccc(O)cc3)NC(=O)[C@H](CO)NC(=O)[C@H]([C@@H](C)CC)NC(=O)[C@H](Cc3ccc(-c4ccccc4)cc3)NC(=O)[C@H](CC(C)C)NC(=O)[C@H]12 [5-04, Ac-RR-cyclo(c(methylene)-Prot3OAl-L-Bip-ISYDP-Ahp-C)-RR-NH2] (Ac-RR[dC][Pro(trans-3-OAllyl)]L[Bip]ISYDP[Ahp(2)]CRR-NH2; linker 3-13 via CH2) | < 1 | – | > 50 | – |
| CC[C@H](C)[C@@H]1NC(=O)[C@H](Cc2ccc(O)cc2)NC(=O)[C@H](CC(C)C)NC(=O)[C@@H]2CCCN2C(=O)[C@H](NC(=O)[C@@H](CCCNC(=N)N)NC(=O)[C@@H](CCCNC(=N)N)NC(=O)[C@H](CCCCN=[N+]=[N-])NC(C)=O)CSCSC[C@@H](C(=O)N[C@H](CCCNC(=N)N)C(=O)N[C@H](CCCNC(=N)N)C(N)=O)NC(=O)[C@H](C(C)C)NC(=O)[C@@H]2CCCN2C(=O)[C@H](CC(=O)O)NC(=O)[C@H](Cc2ccc(O)cc2)NC(=O)[C@H](CO)NC1=O [peptide 10] | – | – | – | NanoClick permeability at 4 h, in words [4]: no permeability; NanoClick permeability at 18 h, in words [4]: very limited permeability |
| C=CCO[C@H]1CCN2C(=O)[C@@H](NC(=O)[C@H](CCCNC(=N)N)NC(=O)[C@H](CCCNC(=N)N)NC(C)=O)CSSC[C@@H](C(=O)N[C@@H](CCCNC(=N)N)C(=O)N[C@@H](CCCNC(=N)N)C(N)=O)NC(=O)[C@H](C(C)C)NC(=O)[C@@H]3CCCN3C(=O)[C@H](CC(=O)O)NC(=O)[C@H](Cc3ccc(O)cc3)NC(=O)[C@H](CO)NC(=O)[C@H]([C@@H](C)CC)NC(=O)[C@H](Cc3ccc(-c4ccccc4)cc3)NC(=O)[C@H](CC(C)C)NC(=O)[C@H]12 [3-05, Ac-RR-cyclo(C-Prot3OAl-L-Bip-ISYDPVC)-RR-NH2] (Ac-RRC[Pro(trans-3-OAllyl)]L[Bip]ISYDPVCRR-NH2; disulfide 3-13) | 1 | – | – | fold improvement in SOS potency over reference peptide 1-09 [1]: 7 fold |
| CC[C@H](C)[C@@H]1NC(=O)[C@H](Cc2ccc(-c3ccccc3)cc2)NC(=O)[C@H](CC(C)C)NC(=O)[C@@H]2CCCN2C(=O)[C@@H](NC(=O)[C@H](CCCNC(=N)N)NC(=O)[C@H](CCCNC(=N)N)NC(C)=O)CSSC[C@@H](C(=O)N[C@@H](CCCNC(=N)N)C(=O)N[C@@H](CCCNC(=N)N)C(N)=O)NC(=O)[C@H](C(C)C)NC(=O)[C@@H]2CCCN2C(=O)[C@H](CC(=O)O)NC(=O)[C@H](Cc2ccc(O)cc2)NC(=O)[C@H](CO)NC1=O [peptide 1-09, Ac-RR-cyclo(CPL-Bip-ISYDPVC)-RR-NH2] (Ac-RRCPL[Bip]ISYDPVCRR-NH2; disulfide 3-13) | – | – | – | fold improvement in SOS potency over reference 2 (KRpep-2) [1]: 8 fold |
| CC[C@H](C)[C@@H]1NC(=O)[C@H](Cc2ccc(-c3ccccc3)cc2)NC(=O)[C@H](COC)NC(=O)[C@@H]2CCCN2C(=O)[C@@H](NC(=O)[C@H](CCCNC(=N)N)NC(=O)[C@H](CCCNC(=N)N)NC(C)=O)CSSC[C@@H](C(=O)N[C@@H](CCCNC(=N)N)C(=O)N[C@@H](CCCNC(=N)N)C(N)=O)NC(=O)[C@H](C(C)C)NC(=O)[C@@H]2CCCN2C(=O)[C@H](CC(=O)O)NC(=O)[C@H](Cc2ccc(O)cc2)NC(=O)[C@H](CO)NC1=O [3-02, Ac-RR-cyclo(CP-SerOMe-Bip-ISYDPVC)-RR-NH2] (Ac-RRCPS(Me)[Bip]ISYDPVCRR-NH2; disulfide 3-13) | 1130 | – | – | – |
| C=CCO[C@H]1CCN2C(=O)[C@H](NC(=O)[C@H](CCCNC(=N)N)NC(=O)[C@H](CCCNC(=N)N)NC(C)=O)CSCSC[C@@H](C(=O)N[C@@H](CCCNC(=N)N)C(=O)N[C@@H](CCCNC(=N)N)C(N)=O)NC(=O)[C@H](C(C)C)NC(=O)[C@@H]3CCCN3C(=O)[C@H](CC(=O)O)NC(=O)[C@H](Cc3ccc(O)cc3)NC(=O)[C@H](CO)NC(=O)[C@H]([C@@H](C)CC)NC(=O)[C@H](Cc3ccc(-c4ccccc4)cc3)NC(=O)[C@H](CC(C)C)NC(=O)[C@H]12 [5-02, Ac-RR-cyclo(c(methylene)-Prot3OAl-L-Bip-ISYDPVC)-RR-NH2] (Ac-RR[dC][Pro(trans-3-OAllyl)]L[Bip]ISYDPVCRR-NH2; linker 3-13 via CH2) | < 1 | 28 | > 50 | – |
| CCCCC[C@@H]1NC(=O)[C@@H]2CCCN2C(=O)[C@H](CC(=O)O)NC(=O)[C@H](Cc2ccc(O)cc2)NC(=O)[C@H](CO)NC(=O)[C@H]([C@@H](C)CC)NC(=O)[C@H](Cc2ccc(-c3ccccc3)cc2)NC(=O)[C@H](CC(C)C)NC(=O)[C@@H]2[C@@H](c3ccccc3)CCN2C(=O)[C@H](NC(=O)[C@H](CCCNC(=N)N)NC(=O)[C@H](CCCNC(=N)N)NC(C)=O)CSCSC[C@@H](C(=O)N[C@@H](CCCNC(=N)N)C(=O)N[C@@H](CCCNC(=N)N)C(N)=O)NC1=O [5-03, Ac-RR-cyclo(c(methylene)-Prot3Ph-L-Bip-ISYDP-Ahp-C)-RR-NH2] (Ac-RR[dC][Pro(3R-Ph)]L[Bip]ISYDP[Ahp(2)]CRR-NH2; linker 3-13 via CH2) | < 1 | 6.8 | 29 | half-life at 1 µM [2]: > 372 min |
| CC[C@H](C)[C@@H]1NC(=O)[C@H](Cc2ccc(-c3ccccc3)cc2)NC(=O)[C@H](CC(C)C)NC(=O)[C@@H]2[C@@H](c3ccccc3)CCN2C(=O)[C@H](NC(=O)[C@H](CCCNC(=N)N)NC(=O)[C@H](CCCNC(=N)N)NC(C)=O)CSCSC[C@@H](C(=O)N[C@@H](CCCNC(=N)N)C(=O)N[C@@H](CCCNC(=N)N)C(N)=O)NC(=O)[C@H](C(C)C)NC(=O)[C@@H]2CCCN2C(=O)[C@H](CC(=O)O)NC(=O)[C@H](Cc2ccc(O)cc2)NC(=O)[C@H](CO)NC1=O [peptide 5-01, Ac-RR-cyclo(c(methylene)-Prot3Ph-L-Bip-ISYDPVC)-RR-NH2] (Ac-RR[dC][Pro(3R-Ph)]L[Bip]ISYDPVCRR-NH2; linker 3-13 via CH2) | < 1 | 3.3 | 33 | half-life at 1 µM [2]: > 372 min |
| CC[C@H](C)[C@@H]1NC(=O)[C@H](Cc2ccc(-c3ccccc3)cc2)NC(=O)[C@H](CC(C)C)NC(=O)[C@@H]2[C@@H](c3ccccc3)CCN2C(=O)[C@@H](NC(=O)[C@H](CCCNC(=N)N)NC(=O)[C@H](CCCNC(=N)N)NC(C)=O)CSSC[C@@H](C(=O)N[C@@H](CCCNC(=N)N)C(=O)N[C@@H](CCCNC(=N)N)C(N)=O)NC(=O)[C@H](C(C)C)NC(=O)[C@@H]2CCCN2C(=O)[C@H](CC(=O)O)NC(=O)[C@H](Cc2ccc(O)cc2)NC(=O)[C@H](CO)NC1=O [peptide 3-09, Ac-RR-cyclo(C-Prot3Ph-L-Bip-ISYDPVC)-RR-NH2] (Ac-RRC[Pro(3R-Ph)]L[Bip]ISYDPVCRR-NH2; disulfide 3-13) | – | – | – | fold improvement in SOS potency over reference peptide 1-09 [1]: 7 fold |
